The source of these data is ChEMBL document CHEMBL1122111, “Allergenic alpha-methylene-gamma-butyrolactones. Stereospecific syntheses of (+)- and (-)-gamma-methyl-alpha-methylene-gamma-butyrolactones. A study of the specificity of (+) and (-) enantiomers in inducing allergic contact dermatitis” (1982).

Common to all, as to type: functional
The species entered for test [1] is Cavia porcellus. In words: Tested for effect on guinea pigs sensitized with (R)-5-Methyl-3-methylene -dihydro -furan-2-one, Number of sensitive animals out of 8 tested. Summed up:
(§1)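 Female albino Hartley guinea pigs (250–300 g) received three 0.1-mL intradermal nuchal injections on alternate days of a 1:1 FCA/saline emulsion with 5% (+)-enantiomer. After 2 weeks rest, 0.25 mL of 1% or 2% methylene chloride solution was deposited on a 2-cm2 circle and read every 24 h. Erythema/swelling was scored 0–3; av = summed intensities divided by animal number.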

For test [2], the species on record is Cavia porcellus. Briefly: Tested for effect on guinea pigs sensitized with (S)5-Methyl-3-methylene-dihydro- furan-2-one; Number of sensitive animals out of 8 tested. Summed up:
(§2)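 Sensitization: female albino Hartley guinea pigs (250–300 g) were given three alternate-day 0.1-mL intradermal nuchal injections of 1:1 FCA/saline emulsion containing 5% (−)-enantiomer. Challenge after 2 weeks rest used 0.25 mL of 1% or 2% methylene chloride solution on a 2-cm2 area, read every 24 h. The scale was 0 (none) to 3 (erythema/swelling beyond area); av = summed scores/animals.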

The species entered for test [3] is Cavia porcellus. In words: Tested for effect on guinea pigs sensitized with (+/-)-5-Methyl-3-methylene-dihydro-furan-2-one, Number of sensitive animals out of 8 tested. Summed up: (§3)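 Female albino Hartley guinea pigs (250–300 g), sensitized by three intradermal nuchal injections of 0.1 mL on alternate days. The emulsion was 1:1 FCA/saline with 10% racemate (5% of each antipode). After 2 weeks rest, 0.25 mL of 1% or 2% methylene chloride solution was applied to a 2-cm2 area. Reactions were scored 0–3 every 24 h; av = summed scores/animals.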

The species named for test [4] is Cavia porcellus. In words: Tested for effect on guinea pigs sensitized with (R)-5-Methyl-3-methylene -dihydro -furan-2-one,av is calculated by adding the test intensity and divided by the number of animals. Summed up:
as §1

The species entered for test [5] is Cavia porcellus. Briefly: Tested for effect on guinea pigs sensitized with (S)5-Methyl-3-methylene-dihydro- furan-2-one,av is calculated by adding the test intensity and divided by the number of animals. Summed up: as §2
For test [6], the species on record is Cavia porcellus. Briefly: Tested for effect on guinea pigs sensitized with (+/-)-5-Methyl-3-methylene-dihydro-furan-2-one, av is calculated by adding the test intensity and divided by the number of animals. Summed up:
as §3

The species named for test [7] is Cavia porcellus. In words: Tested for effect on guinea pigs sensitized with (R)-5-Methyl-3-methylene -dihydro -furan-2-one, number of animals showing erythema and swelling of the test area. In outline: as §1
The species entered for test [8] is Cavia porcellus. Briefly: Tested for effect on guinea pigs sensitized with (R)-5-Methyl-3-methylene -dihydro -furan-2-one,number of animals showing erythema covering the part of the test area. Summed up: as §1
Test [9] is filed under the species Cavia porcellus. Briefly: Tested for effect on guinea pigs sensitized with (R)-5-Methyl-3-methylene -dihydro -furan-2-one,number of animals showing erythema covering the whole test area. In outline: as §1
For test [10], the species on record is Cavia porcellus. Briefly: Tested for effect on guinea pigs sensitized with (R)-5-Methyl-3-methylene -dihydro -furan-2-one,number of animals showing no reaction. Summed up: as §1
The species entered for test [11] is Cavia porcellus. In words: Tested for effect on guinea pigs sensitized with (S)5-Methyl-3-methylene-dihydro- furan-2-one number of animals showing erythema and swelling of the test area. Summed up: as §2
Test [12] is filed under the species Cavia porcellus. Briefly: Tested for effect on guinea pigs sensitized with (S)5-Methyl-3-methylene-dihydro- furan-2-one number of animals showing erythema covering the part of the test area. Summed up:
as §2

Test [13] is filed under the species Cavia porcellus. In words: Tested for effect on guinea pigs sensitized with (S)5-Methyl-3-methylene-dihydro- furan-2-onenumber of animals showing erythema covering the whole test area. Summed up:
as §2

Test [14] is filed under the species Cavia porcellus. In words: Tested for effect on guinea pigs sensitized with (+/-)-5-Methyl-3-methylene-dihydro-furan-2-one number of animals showing erythema and swelling of the test area. In outline: as §3
Test [15] is filed under the species Cavia porcellus. In words: Tested for effect on guinea pigs sensitized with (+/-)-5-Methyl-3-methylene-dihydro-furan-2-one,number of animals showing erythema covering the part of the test area. In outline:
as §3

The species entered for test [16] is Cavia porcellus. In words: Tested for effect on guinea pigs sensitized with (+/-)-5-Methyl-3-methylene-dihydro-furan-2-one,number of animals showing erythema covering the whole test area. Summed up:
as §3

Test [17] is filed under the species Cavia porcellus. In words: Tested for effect on guinea pigs sensitized with (+/-)-5-Methyl-3-methylene-dihydro-furan-2-one,number of animals showing no reaction. Summed up:
as §3

The species entered for test [18] is Cavia porcellus. In words: Tested for effect on guinea pigs sensitized with (S)5-Methyl-3-methylene-dihydro- furan-2-one number of animals showing no reaction. In outline: as §2

Turning to `C=C1C[C@@H](C)OC1=O`, the “No. of sensitive animals” value in the test listed under Cavia porcellus [1], in the test filed under Cavia porcellus [2] and in the test listed under Cavia porcellus [3] was 8 throughout. Further, the values for the av in the test listed under Cavia porcellus [4], in the test filed under Cavia porcellus [5] and in the test filed under Cavia porcellus [6] were 1.3, 0.8 and 1.7, respectively. For the same molecule, the Skin tests intensity in the test listed under Cavia porcellus [7] came to 3; in the test filed under Cavia porcellus [8], 1; in the test filed under Cavia porcellus [9], 4; in the test listed under Cavia porcellus [10] it was 0; in the test listed under Cavia porcellus [11] it was 0; in the test filed under Cavia porcellus [12] it was 3. In addition, the Skin tests intensity is 5 in the test listed under Cavia porcellus [13]; 6 in the test listed under Cavia porcellus [14]; 1 in the test listed under Cavia porcellus [15]; 1 in the test filed under Cavia porcellus [16]; 0 in the test listed under Cavia porcellus [17]; 0 in the test listed under Cavia porcellus [18].
